Source: ChEMBL document CHEMBL2029264, “Indole-based fibrates as potential hypolipidemic and antiobesity agents” (J Med Chem, 2012)
Activity calls are given as the source filed them. No cut-off for these calls is given here.

Experiments:
Rattus norvegicus [1] = assay: Antihyperlipidemic activity in Triton WR-1339-induced hyperlipidemic rat assessed as decrease in plasma total cholesterol level at 150 mg/kg, po; assay type: functional
How it was run: (§1)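 Separate set of Triton WR-1339-induced hyperlipidemic rats, oral doses of 50, 100 and 150 mg/kg. Plasma TC, PL, TG in mg/dL; PHLA as […]/h/mL plasma. Mean ± SD of six rats versus Triton group.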

Rattus norvegicus [2] = assay: Antihyperlipidemic activity in Triton WR-1339-induced hyperlipidemic rat assessed as increase in LCAT enzyme level at 50 mg/kg, po; assay type: functional; how it was run: as §1
Rattus norvegicus [3] = assay: Antihyperlipidemic activity in Triton WR-1339-induced hyperlipidemic rat assessed as increase in PHLA enzyme level at 150 mg/kg, po; assay type: functional; how it was run: as §1
Rattus norvegicus [4] = assay: Antihyperlipidemic activity in HFD-induced hyperlipidemic Charles Foster rat assessed as increase in [I125]-LDL catabolism in plasma membrane of liver at 100 mg/kg/day, po administered for 4 weeks; assay type: functional
How it was run: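 Rats on 8 weeks total of high-fat diet, dosed daily for the last 4 weeks, then sacrificed. Human serum LDL radiolabeled with I125; specific binding to liver plasma membrane preparation measured as receptor-mediated LDL catabolism. Mean ± SD, n = 6.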

Rattus norvegicus [5] = assay: Antihyperlipidemic activity in po dosed Triton WR-1339-induced hyperlipidemic rat assessed as increase in PHLA; assay type: functional, organism-based
How it was run: (§2)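 Triton WR-1339 given to rats to induce hyperlipidemia; oral dosing. Plasma TC, PL, TG in mg/dL; PHLA as […]/h/mL plasma. Mean ± SD of six rats; Triton group compared with control, Triton plus dosed group compared with Triton group.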

Rattus norvegicus [6] = assay: Antihyperlipidemic activity in po dosed Triton WR-1339-induced hyperlipidemic rat assessed as decrease in plasma phospholipid level; assay type: functional, organism-based; how it was run: as §2
Rattus norvegicus [7] = assay: Antihyperlipidemic activity in HFD-induced hyperlipidemic Charles Foster rat assessed as decrease in plasma LDL-apoprotein level at 100 mg/kg, po administered for 4 weeks relative to control; assay type: functional; set-up: scale not given: the % may be the effect or the level left
How it was run: (§3)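 After 4 weeks high-fat feeding plus 4 weeks daily dosing, overnight fast, retro-orbital blood into EDTA tubes. Serum split into VLDL, LDL and HDL by polyanionic precipitation; each fraction assayed for TC, PL, TG and apoprotein (mg/dL plasma). Pooled data from 6 rats/group, mean ± SD, dosed groups compared with high-fat group.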

Rattus norvegicus [8] = assay: Antihyperlipidemic activity in HFD-induced hyperlipidemic Charles Foster rat assessed as decrease in plasma LDL-triglyceride level at 100 mg/kg, po administered for 4 weeks relative to control; assay type: functional; set-up: scale not given: the % may be the effect or the level left; how it was run: as §3
Rattus norvegicus [9] = assay: Antiobesity activity in HFD-induced hyperlipidemic Charles Foster rat assessed as decrease in mesenteric fat-pad at 100 mg/kg, po administered for 4 weeks; assay type: functional, organism-based; set-up: dose 100 mg/kg
How it was run: (§4)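 Adult male Charles Foster rats given high-fat or normal diet 4 weeks, then diet plus vehicle or daily dosing 4 more weeks, sacrificed at week 8. Body weight gain, food intake, food efficiency ratio (weight gain/food intake over the period), and mesenteric, gonadal, inguinal and perirenal fat-pad weights recorded; mean ± SD, n = 6.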

Rattus norvegicus [10] = assay: Antihyperlipidemic activity in HFD-induced hyperlipidemic Charles Foster rat assessed as decrease in plasma VLDL-phospholipid level at 100 mg/kg, po administered for 4 weeks relative to control; assay type: functional; set-up: scale not given: the % may be the effect or the level left; how it was run: as §3
Rattus norvegicus [11] = assay: Antiobesity activity in HFD-induced hyperlipidemic Charles Foster rat assessed as decrease in inguinal fat-pad at 100 mg/kg, po administered for 4 weeks; assay type: functional, organism-based; set-up: dose 100 mg/kg; how it was run: as §4
Rattus norvegicus [12] = assay: Antihyperlipidemic activity in HFD-induced hyperlipidemic Charles Foster rat assessed as decrease in serum triglyceride level at 100 mg/kg, po administered for 4 weeks relative to control; assay type: functional; set-up: scale not given: the % may be the effect or the level left
How it was run: (§5)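 Male Charles Foster rats (200−225 g): high-fat diet 4 weeks, then diet plus daily dosing 4 weeks. Overnight fast, retro-orbital blood in EDTA (3 mg/mL blood), centrifuged to serum. TC, PL, TG in mg/dL; LCAT as nmol cholesterol released/h/L plasma. Mean ± SD; dosed groups compared with high-fat group, P by significance levels.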

Rattus norvegicus [13] = assay: Antiobesity activity in HFD-induced hyperlipidemic Charles Foster rat assessed as decrease in perirenal fat-pad at 100 mg/kg, po administered for 4 weeks; assay type: functional, organism-based; set-up: dose 100 mg/kg; how it was run: as §4
Rattus norvegicus [14] = assay: Antihyperlipidemic activity in Triton WR-1339-induced hyperlipidemic rat assessed as increase in LCAT enzyme level at 150 mg/kg, po; assay type: functional; how it was run: as §1
Rattus norvegicus [15] = assay: Antihyperlipidemic activity in HFD-induced hyperlipidemic Charles Foster rat assessed as decrease in serum phospholipid level at 100 mg/kg, po administered for 4 weeks relative to control; assay type: functional; set-up: scale not given: the % may be the effect or the level left; how it was run: as §5
Rattus norvegicus [16] = assay: Antihyperlipidemic activity in HFD-induced hyperlipidemic Charles Foster rat assessed as increase in plasma HDL-phospholipid level at 100 mg/kg, po administered for 4 weeks relative to control; assay type: functional; how it was run: as §3
Rattus norvegicus [17] = assay: Antihyperlipidemic activity in Triton WR-1339-induced hyperlipidemic rat assessed as increase in PHLA enzyme level at 50 mg/kg, po; assay type: functional; how it was run: as §1
Rattus norvegicus [18] = assay: Antihyperlipidemic activity in HFD-induced hyperlipidemic Charles Foster rat assessed as reactivation of LPL activity at 100 mg/kg, po administered for 4 weeks relative to control; assay type: functional
How it was run: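 Male Charles Foster rats fed high-fat diet 4 weeks, then diet plus daily dosing 4 weeks. Liver homogenized (10% w/v) in cold 100 mM phosphate buffer pH 7.2; total lipolytic LPL activity read as nmol free fatty acid formed/h/mg protein; pooled data from 6 rats/group, mean ± SD.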

Rattus norvegicus [19] = assay: Toxicity in HFD-induced hyperlipidemic Charles Foster rat assessed as decrease in food intake at 100 mg/kg, po administered for 4 weeks; assay type: organism-based; set-up: dose 100 mg/kg, route oral; details: in vivo, 672 h
How it was run: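 Adult male Charles Foster rats (200−225 g) were kept at 25−26 °C, 50−70% humidity, and a 12/12 h light/dark cycle. They were fed a high-fat diet for 4 weeks to induce hyperlipidemia, then given high-fat diet plus test agent at 100 mg/kg/d for another 4 weeks. Food intake was recorded over the experimental period, with n = 6 per group, and animals were sacrificed after 8 weeks.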

Rattus norvegicus [20] = assay: Antiobesity activity in HFD-induced hyperlipidemic Charles Foster rat assessed as decrease in body weight at 100 mg/kg, po administered for 4 weeks; assay type: functional, organism-based; set-up: dose 100 mg/kg; how it was run: as §4
Rattus norvegicus [21] = assay: Antihyperlipidemic activity in Triton WR-1339-induced hyperlipidemic rat assessed as decrease in plasma triglyceride level at 50 mg/kg, po; assay type: functional; how it was run: as §1
Rattus norvegicus [22] = assay: Antihyperlipidemic activity in HFD-induced hyperlipidemic Charles Foster rat assessed as decrease in macrovesicular steatosis at 100 mg/kg, po administered for 4 weeks by light microscopic analysis; assay type: functional, organism-based; set-up: dose 100 mg/kg
How it was run: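 Rats on high-fat diet 4 weeks, then diet plus daily dosing for another 4 weeks before sacrifice. Liver sections 4 μm thick, stained with Ehrlich's hematoxylin and eosin, examined by light microscope for centrilobular macrovesicular steatosis.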

Rattus norvegicus [23] = assay: Antihyperlipidemic activity in po dosed Triton WR-1339-induced hyperlipidemic rat assessed as decrease in plasma triglyceride level; assay type: functional, organism-based; how it was run: as §2
Rattus norvegicus [24] = assay: Antihyperlipidemic activity in po dosed Triton WR-1339-induced hyperlipidemic rat assessed as decrease in plasma total cholesterol level; assay type: functional, organism-based; how it was run: as §2
Rattus norvegicus [25] = assay: Antihyperlipidemic activity in HFD-induced hyperlipidemic Charles Foster rat assessed as decrease in plasma VLDL-triglyceride level at 100 mg/kg, po administered for 4 weeks relative to control; assay type: functional; set-up: scale not given: the % may be the effect or the level left; how it was run: as §3
Rattus norvegicus [26] = assay: Antiobesity activity in HFD-induced hyperlipidemic Charles Foster rat assessed as decrease in gonadal fat-pad at 100 mg/kg, po administered for 4 weeks; assay type: functional, organism-based; set-up: dose 100 mg/kg; how it was run: as §4

CCOC(=O)C(C)Oc1ccc(C(c2cn(CC)c3ccccc23)c2cn(CC)c3ccccc23)cc1 (configuration not stated)
Activity (Rattus norvegicus [1]): 33 mg/dL
Activity (Rattus norvegicus [2]): 8 nmol/h/mL
percent increase (Rattus norvegicus [3]): 15%
Activity (Rattus norvegicus [4]): 24%
Activity (Rattus norvegicus [5]): Dose-dependent effect
Activity (Rattus norvegicus [6]): Dose-dependent effect
Activity (Rattus norvegicus [7]): 25%
Activity (Rattus norvegicus [8]): 21%
Activity (Rattus norvegicus [9]): Active
Activity (Rattus norvegicus [10]): 16%
Activity (Rattus norvegicus [11]): Active
Activity (Rattus norvegicus [12]): 25%
Activity (Rattus norvegicus [13]): Active
Activity (Rattus norvegicus [14]): 18 nmol/h/mL
Activity (Rattus norvegicus [15]): 24%
Activity (Rattus norvegicus [16]): 13%
percent increase (Rattus norvegicus [17]): 11%
Activity (Rattus norvegicus [18]): 20%
Activity (Rattus norvegicus [19]): Non-toxic
Activity (Rattus norvegicus [20]): Active
Activity (Rattus norvegicus [21]): 12 mg/dL
Activity (Rattus norvegicus [22]): Active
Activity (Rattus norvegicus [23]): Dose-dependent effect
Activity (Rattus norvegicus [24]): Dose-dependent effect
Activity (Rattus norvegicus [25]): 24%
Activity (Rattus norvegicus [26]): Active

CCOC(=O)CCCOc1ccc(C(c2cn(C)c3ccccc23)c2cn(C)c3ccccc23)cc1
Activity (Rattus norvegicus [1]): 35 mg/dL
Activity (Rattus norvegicus [2]): 11 nmol/h/mL
percent increase (Rattus norvegicus [3]): 20%
Activity (Rattus norvegicus [4]): 18%
Activity (Rattus norvegicus [5]): Dose-dependent effect
Activity (Rattus norvegicus [6]): Dose-dependent effect
Activity (Rattus norvegicus [7]): 21%
Activity (Rattus norvegicus [8]): 25%
Activity (Rattus norvegicus [9]): Active
Activity (Rattus norvegicus [10]): 11%
Activity (Rattus norvegicus [11]): Active
Activity (Rattus norvegicus [12]): 27%
Activity (Rattus norvegicus [13]): Active
Activity (Rattus norvegicus [14]): 21 nmol/h/mL
Activity (Rattus norvegicus [15]): 25%
Activity (Rattus norvegicus [16]): 8%
percent increase (Rattus norvegicus [17]): 10%
Activity (Rattus norvegicus [18]): 14%
Activity (Rattus norvegicus [19]): Non-toxic
Activity (Rattus norvegicus [20]): Active
Activity (Rattus norvegicus [21]): 13 mg/dL
Activity (Rattus norvegicus [22]): Active
Activity (Rattus norvegicus [23]): Dose-dependent effect
Activity (Rattus norvegicus [24]): Dose-dependent effect
Activity (Rattus norvegicus [25]): 17%
Activity (Rattus norvegicus [26]): Active
